Experiment: Toxicity liver stage against HepG2, at 10uM
Format: cell-based
Set-up: test concentration 10 uM, cell line HepG2-A16-CD81EGFP
Conditions: human, HepG2-A16-CD81EGFP cells; read-out: INHIBITION
Summary of the method: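 Uninfected HepG2-A16-CD81EGFP cells, 3 × 10^3 per well, 1536-well, plated on prespotted compound at 10 μM final, parasite-free screening media added to match infected plates; puromycin 10 μM positive, DMSO 0.5% negative; run in parallel with 48 h PbLuc assay at 37 °C, 5% CO2; viability by CellTiter-Glo luminescence, normalized to controls.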

Compound | cytotoxicity at 10 µM
Cc1csc(NCC(=O)c2c[nH]c3ccccc23)n1 | 22.4%
COc1cccc(-c2nc(C)c(C(=O)N[C@@H](CC(C)C)C(=O)O)s2)c1 | 4.21%
O=C(NCC1CCCO1)c1cc(-c2ccc3c(c2)CCO3)n[nH]1 (stereo not drawn) | -8.13%
O=C(c1ccc(N2CCCC2)nn1)N1CCc2ccccc21 | 2.6%
O=S(=O)(NCC1(c2cccs2)CCOCC1)c1cccnc1 | -3.51%
CC(=O)OC1CN(c2nc3c(C(F)(F)F)cccc3s2)C1 | -5.17%
CN1CCN(C(=O)c2n[nH]c3c2CN(Cc2nccs2)CC3)CC1 | -144%
Cc1cc(C(=O)NCC2Cn3nnc(C)c3CO2)no1 (stereo not drawn) | -4.07%
Cc1ccc(CN2CCC3(CC(C(=O)NCC4CC4)=NO3)C2)s1 (stereo not drawn) | 5.92%
CC1CCc2nc(O)c(C(=O)NCc3ccccn3)cc2C1 (stereo not drawn) | -2.99%
CC1CCc2nc(O)c(C(=O)NCCc3cccs3)cc2C1 (stereo not drawn) | 0.106%
O=c1c2cnc(N3CCCC3)nc2ccn1-c1cccc(F)c1 | 3.36%
O=C(NCCCO)c1nc(-c2ccc3cc[nH]c3c2)no1 | 4.28%
COc1cccc(C(=O)NCC(O)c2cccs2)c1 (stereo not drawn) | -22.4%
Cc1nc2c(Nc3ccc(C#N)cc3)nc(N)nc2n1C | 1.88%
COc1ccc(-c2cc(C3(O)CCCC3)on2)cc1 | 2.5%
O=C(c1cc(-c2cccs2)cs1)N1CCOCC1 | 5.01%
COc1ccc(-n2cc(CNC(=O)c3cc[nH]n3)nn2)cc1 | -4.71%
Cc1ccc(NC(=O)c2cccc(N(C)C)c2)nc1 | 8.77%
CC(C)(C)c1noc(CCC(=O)N2CCNC(=O)C2)n1 | -4.96%
CCN(CC(=O)NC)C(=O)c1csc(Cc2ccccc2)n1 | -5.66%
CC(C)(C)c1noc(CCCC(=O)N2CCNC(=O)CC2)n1 | -7.49%
CC(C)C1C(=O)NCCN1C(=O)CCCc1nc(C(C)(C)C)no1 (stereo not drawn) | -3.53%

Compound | cytotoxicity at 10 µM
Cc1nc(C(NS(=O)(=O)N(C)C)c2ccccc2F)no1 (stereo not drawn) | -2.09%
CSCCC(=O)N1CCN(CC(C)(C)O)CC1 | -5.85%
CN1CCc2ccc(NCc3cccs3)cc2C1=O | -4.72%
COc1cccc(-c2cc(NCc3nc(C)cs3)n(C)n2)c1 | -0.717%
COc1cc2c(nn1)CCN(Cc1nc(Cc3ccccc3)no1)C2 | -2.09%
O=C(c1ccc(NCc2ccco2)nc1)N1CCc2ccccc21 | -4.6%
O=C(NCCN1CCOCC1)NCc1ccc(-n2cccn2)cc1 | -6.4%
CCc1ncncc1C(=O)NCCNS(=O)(=O)c1ccccc1 | -6.55%
Cc1noc(C)c1C(=O)NCCN1CCN(S(C)(=O)=O)CC1 | -12.4%
CC(C)(C)n1ncc2c(=O)[nH]c(N3CCN(CCO)CC3)nc21 | -13.3%
CC(C)C(O)CNC(=O)Nc1cccc(-c2nccs2)c1 (stereo not drawn) | -5.5%
CCOCCOC(C)C(=O)Nc1ccc2[nH]c(C)cc2c1 (stereo not drawn) | 5.35%
O=C(Nc1cnn(-c2ccccc2Cl)c1)N[C@@H]1C=C[C@H](CO)C1 | 0.836%
NC(=O)CC1CCN(C(=O)c2csc(-c3ccccc3F)n2)CC1 | -1.29%
COCCN1CCN(CC(O)c2cc(OC)ccc2OC)CC1 (stereo not drawn) | 3%
O=C(NCCSC1CCCC1)c1ccc(F)cc1F | -3.16%
N#Cc1ccc(N2CCCC2Cn2cncn2)nc1 (stereo not drawn) | 6.05%
O=C(NCC(O)COc1cccc(F)c1)c1ccoc1 (stereo not drawn) | -2.56%
CS(=O)(=O)NCCNC(=O)NC1(c2ccc(F)cc2)CCCC1 | -1.44%
OCCOc1ccc(NCc2cc(F)cc3cccnc23)cn1 | -4.46%
CCn1c(C)nnc1CN(C)C1CCN(Cc2c(C)noc2C)C1 (stereo not drawn) | 0.317%
CCN1CCC(NC(=O)Cn2cc(C)c3ccccc32)CC1 | -1.74%
Cc1cn(CC(=O)NC2CCC3(CC2)OCCO3)c2ccccc12 | -1.21%

Compound | cytotoxicity at 10 µM
COC(=O)c1ccc(N2CCC(C(O)c3ccccc3)CC2)nn1 (stereo not drawn) | 1.68%
CC(C)C(C)N(C(=O)c1cc2c([nH]c1=O)CCCC2=O)C1CC1 (stereo not drawn) | -3.45%
COCCc1noc(-c2cc(Cl)c3c(c2)OCCCO3)n1 | 3.61%
Cc1ccc(OCC(O)COC2CCOCC2)c(Br)c1 (stereo not drawn) | -4.66%
CC(C)NC(=O)Nc1ccc(-c2nc(C(C)C)no2)cc1 | -8.56%
CC(C)c1noc(-c2ccc(NC(=O)NCC(O)C(C)C)cc2)n1 (stereo not drawn) | -7.03%
Cc1c(C(=O)NCCC(=O)N2CCCC2)oc2c(F)cccc12 | 5.87%
O=C(N1CCC(O)(C(F)(F)F)C1)C1(c2cccc(Cl)c2)CC1 (stereo not drawn) | -2.72%
CC(Cn1cccn1)NCc1csc(-c2ccccc2)n1 (stereo not drawn) | -13.4%
CN(C(=O)Cc1ccc2c(c1)OCCO2)C1CCCC1 | 9.66%
Cc1ccsc1[C@@H]1CCN(C(=O)CCCn2cncn2)C[C@H]1O | -6.91%
O=C1OC2(CCN(CC3CCCO3)CC2)CN1CCc1ccccc1 (stereo not drawn) | -6.21%
O=C1CCC(c2ccccc2)(c2ccccc2)CN1CCO | 2.94%
CC(C)c1nnc(N2C[C@@H](CN(C)CCO)[C@@H](CO)C2)s1 | -2.48%
Cc1nn2cc(CCNC(=O)c3cc(C(C)C)no3)nc2s1 | -4.8%
Cc1ncsc1CCC(=O)N1CCN(CCn2cncn2)CC1 | 3.21%
CN(C)C1CCN(C(=O)c2cccc(S(=O)(=O)NCC3(C)COC3)c2)C1 (stereo not drawn) | -9.22%
Cc1ccsc1CCNC(C)C(=O)NC1CCCC1 (stereo not drawn) | -4.44%
CN1CSC[C@H]1C(=O)N1CCN(Cc2cccc(F)c2)CC1 | -6.92%
Cc1ncsc1CN1CC2(CCCC2)CC1=O | -0.369%
COCC[C@]1(O)CCN(C(=O)CCc2cnn(C)c2)C[C@H]1C | 1.72%
CC(C)CC(NC(=O)c1cc(-c2cccn2C)n[nH]1)c1ncnn1C (stereo not drawn) | -3.08%
CC(C)NC(=O)Nc1ccc(-c2nc3c([nH]2)CCNC3)cc1 | -3.5%

Compound | cytotoxicity at 10 µM
Cc1ccc(C)c2c1NC(=O)C2CC(=O)O (stereo not drawn) | 28.4%
COc1ccccc1[C@@H]1CN(CC2CCC2)C[C@H]1C(=O)O | -1.02%
COc1ccc2c(C)c(C(=O)NC3CCN(S(C)(=O)=O)CC3)oc2c1 | 8.55%
CSc1ccc2c(C)cc(N[C@@H](C)CO)nc2c1 | -1.07%
COCC1CCN(C(=O)c2cc(-c3ccco3)nc3c(Cl)cccc23)C1 (stereo not drawn) | 1.12%
CN(CC1Cc2ccccc2CN1C)C(=O)Cc1cccs1 (stereo not drawn) | -0.661%
CCn1c(Cn2ccnc2)nnc1C1CCN(Cc2ccc(C)o2)CC1 | -2.28%
CC(C)(O)CCc1cccc(C(=O)N2CCC3(CCO3)CC2)c1 | -0.864%
CNCc1n[nH]c(=O)n1-c1ccccc1Oc1ccccc1 | -4.88%
CC(=O)c1ccc(F)cc1-c1cc(NCCO)nc2[nH]ccc12 | -5.72%
Cc1ccnc(NCc2cn3c(C)csc3n2)n1 | -5.66%
O=C(Cc1ccc(CO)cc1)N1CCN(CC2CC2)[C@@H]2CS(=O)(=O)C[C@@H]21 | -14.2%
CC(=O)N[C@H]1CCN(C(=O)c2cc(Cn3cnc4ccccc43)[nH]n2)C1 | -1.91%
Nc1nc2c(c(NCc3nc(-c4ccncc4)n[nH]3)n1)CCCC2 | -0.0554%
CCN(C)CC(C)Cn1cnc(-c2ccccc2)c1-c1cncn1CC (stereo not drawn) | 1.33%
CCn1c(N)nc2cc(C(=O)N3CC(c4ccccn4)C3)cnc21 | -14.8%
CN(c1ccc(-c2nc(C3CC3)no2)cn1)C1CCOCC1 | -10.8%
O=c1c2cccc(C(F)(F)F)c2ncn1CCN1CCNCC1 | -3.21%
Fc1ccccc1CC1CCN(Cc2nccs2)CC1 | -6.92%
CC(C)Cc1cc(C(=O)NC(C)(CO)CO)n(C)n1 | 6.57%
Cc1nnsc1CNC(=O)Nc1cccc(N2CCN(C)C2=O)c1 | -3.97%
O=C(NCc1ccc2nonc2c1)C1CCN(C(=O)C2CCC2)CC1 | -8.61%
Cc1c(C(=O)NC2CCCC2)nnn1-c1ccccc1 | 11.4%

Compound | cytotoxicity at 10 µM
CC(C)Cn1cncc1-c1nc2c([nH]1)CC(C)(C)CNC2=O | -1.41%
COCCN1CC2(CCCN(c3ncnc4[nH]cnc34)C2)CCC1=O (stereo not drawn) | -3.68%
CNc1ncc(CN(C)Cc2cc3n(n2)CCNC3)cn1 | -5.71%
COc1cccc2c(=O)n(CCN3CCNCC3)cnc12 | 0.623%
Cc1ccc([C@@H]2CN(C(=O)c3cccnn3)C[C@H]2NC(=O)C2CC2)cc1 | -17.7%
Cc1ccc(NC2CCN(C(=O)c3ccnc(N(C)C)c3)CC2)nn1 | 3.97%
CN(C)S(=O)(=O)N(C)C(c1cccc(F)c1)c1ccccn1 (stereo not drawn) | 3.22%
CCOCCCn1c(NC(=O)c2cnc(C)cn2)nc2ccccc21 | -18.7%
CN(C)CC1CN(Cc2nnc(C(C)(C)C)o2)CCO1 (stereo not drawn) | -4.17%
Cc1cnn(CC2CN(CC(=O)Nc3cc(C)no3)CCO2)c1 (stereo not drawn) | -6.13%
CCN(Cc1ccccc1)C(=O)CN1CCOC(Cn2cncn2)C1 (stereo not drawn) | -6.31%
NC(=O)CS(=O)(=O)Cc1cc(Cl)c2c(c1)OCCCO2 | -0.463%
CCOc1ccc(C(=O)N2CCCC2c2c(C)nn(C)c2OC)cn1 (stereo not drawn) | 2.63%
O=C(c1cc(F)ccc1F)C1CCN(C(=O)c2ccco2)CC1 | 3.15%
Cc1nc(CN2CCCC(N(C)Cc3nc(CC(C)C)no3)C2)no1 (stereo not drawn) | 5.35%
O=C(c1ccccn1)N1CCOC2(COCCN(Cc3cc[nH]n3)C2)C1 (stereo not drawn) | 0.0227%
Cc1nc(COC[C@@H]2CC[C@H]3[C@H](CCN3c3ccccn3)O2)cs1 | 4.06%
Cc1cccc(CN2CCc3ncnc(N4CCN(C)CC4)c3CC2)n1 | -145%
COc1cccc(C=CCCN2CCN(S(C)(=O)=O)CC2)c1 | -1.62%
CN(C)C(c1ccccn1)C1CCC(CNC(=O)C2CC2)CC1 (stereo not drawn) | 6.6%
COCCN1C(=O)[C@@H]2CC[C@H]1CN(C(=O)COc1ccc(F)c(Cl)c1)C2 | -0.447%

Reference: ChEMBL document CHEMBL4513216, “Probing the Open Global Health Chemical Diversity Library for Multistage-Active Starting Points for Next-Generation Antimalarials” (ACS Infect Dis, 2020)
